The source of these data is ChEMBL document CHEMBL1142707, “Bisaryloxime ethers as potent inhibitors of transthyretin amyloid fibril formation” (J Med Chem, 2005).

A value given as a limit tells only on which side of the number the result lay.

The target of the first assay is Transthyretin (Homo sapiens) (UniProt P02766). Briefly: Percentage of WT-TTR (3.6 uM) amyloid fibril formation at pH 4.4 upon incubation with the compound (7.2 uM). Put shortly: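 WT-TTR (7.2 µM, 0.4 mg/mL) in 10 mM phosphate pH 7.2, 100 mM KCl, 1 mM EDTA was preincubated 30 min at 37 °C with inhibitor added from a 1.44 mM DMSO stock. An equal volume of 200 mM acetate pH 4.2 brought the sample to pH 4.4 (3.6 µM TTR, 7.2 µM compound final). Left 72 h at 37 °C, vortexed, turbidity read at 350 and 400 or 500 nm. Run in duplicate or triplicate.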
The molecule `Clc1cc(Cl)cc(/C=N/Oc2cc(Cl)cc(Cl)c2)c1` yielded a Formation of 63%.
Molecule `Clc1cc(Cl)cc(/C=N/Oc2ccccc2)c1` yielded a Formation of 56%.
In the case of `Fc1cc(F)cc(O/N=C/c2cccc(C(F)(F)F)c2)c1`, the Formation was 86%.
Regarding `FC(F)(F)c1cccc(/C=N/Oc2ccccc2)c1`, the Formation is 92%.
The same measure, in the same setting: next, `O=C(O)c1ccc(O/N=C/c2cccc(C(=O)O)c2)cc1`: 13%.
Still for that read-out and setting: next, `O=C(O)c1cccc(/C=N/Oc2ccccc2C(=O)O)c1`: 87%; `O=C(O)c1ccc(O/N=C/c2ccccc2C(=O)O)cc1`: 97%.
Same read-out and setting: next, `O=C(O)c1ccccc1O/N=C/c1cccc(C(F)(F)F)c1`: 74%.
Consider `O=C(O)c1ccccc1/C=N/Oc1ccccc1C(F)(F)F`, for which the Formation is 75%.
`O=C(O)c1cccc(/C=N/Oc2cccc(C(F)(F)F)c2)c1` gave a Formation of 9%.
Turning to `FC(F)(F)c1cccc(/C=N/Oc2cccc(C(F)(F)F)c2)c1`, the Formation came out at 83%.
The same measure, in the same setting: next, `O=C(O)c1ccccc1/C=N/Oc1cc(F)cc(F)c1`: 84%; `O=C(O)c1ccc(/C=N/Oc2ccc(C(=O)O)cc2)cc1`: 46%.
On the same count and under the same terms, next, `FC(F)(F)c1cccc(O/N=C/c2ccccc2C(F)(F)F)c1`: 83%; `Fc1cc(F)cc(/C=N/Oc2cc(Cl)cc(Cl)c2)c1`: 61%.
Still for that read-out and setting: next, `O=C(O)c1cccc(O/N=C/c2cc(Cl)cc(Cl)c2)c1`: 0%; `C(=N\Oc1ccccc1)/c1ccccc1`: 96%.
In turn, `O=C(O)c1cccc(/C=N/Oc2cc(Cl)cc(Cl)c2)c1` registered a Formation of 3%.
Same read-out and setting: to `Oc1c(Br)cc(/C=N/Oc2cccc(C(F)(F)F)c2)cc1Br` belongs 4%.
On the same count and under the same terms, to `O=C(O)c1cccc(O/N=C/c2ccccc2C(=O)O)c1` belongs 94%; to `Fc1cc(F)cc(O/N=C/c2ccccc2)c1`, 87%.
Molecule `O=C(O)c1ccc(O/N=C/c2cc(Cl)cc(Cl)c2)cc1` registered a Formation of 9%.
Still for that read-out and setting: to `Fc1cc(F)cc(/C=N/Oc2cc(F)cc(F)c2)c1` belongs 94%.
Molecule `O=C(O)c1ccc(/C=N/Oc2cccc(C(=O)O)c2)cc1` returned a Formation of 31%.
`FC(F)(F)c1cccc(O/N=C/c2ccccc2)c1` had a Formation of 83%.
In turn, `O=C(O)c1ccc(O/N=C/c2ccccc2)cc1` gave a Formation of 32%.
`O=C(O)c1cccc(O/N=C/c2cc(F)cc(F)c2)c1` gave a Formation of 8%.
The molecule `O=C(O)c1ccc(/C=N/Oc2ccccc2C(=O)O)cc1` gave a Formation of 87%.
The molecule `O=C(O)c1ccccc1O/N=C/c1cc(Br)c(O)c(Br)c1` had a Formation of 0%.
Molecule `FC(F)(F)c1ccc(/C=N/Oc2cc(Cl)cc(Cl)c2)cc1` registered a Formation of 68%.
Still for that read-out and setting: next, `O=C(O)c1cccc(/C=N/Oc2ccccc2)c1`: 79%.
Consider `O=C(O)c1cccc(O/N=C/c2c(Cl)cccc2Cl)c1`, for which the Formation worked out at 1%.
As to `O=C(O)c1ccccc1O/N=C/c1c(Cl)cccc1Cl`, the Formation is 59%.
Same read-out and setting: to `O=C(O)c1ccccc1O/N=C/c1cc(I)c(O)c(I)c1` belongs 0%.
On the same count and under the same terms, to `O=C(O)c1ccccc1/C=N/Oc1cccc(C(F)(F)F)c1` belongs 84%; to `Oc1c(I)cc(/C=N/Oc2cc(F)cc(F)c2)cc1I`, 3%.
For the molecule `Clc1cc(Cl)cc(O/N=C/c2ccccc2)c1`, the Formation is 39%.
Still for that read-out and setting: next, `Fc1cc(F)cc(/C=N/Oc2cccc(C(F)(F)F)c2)c1`: 88%; `Fc1cc(F)cc(O/N=C/c2ccccc2C(F)(F)F)c1`: 71%; `FC(F)(F)c1ccc(/C=N/Oc2cccc(C(F)(F)F)c2)cc1`: 93%.
Still for that read-out and setting: next, `FC(F)(F)c1ccccc1O/N=C/c1c(Cl)cccc1Cl`: 15%; `O=C(O)c1ccccc1O/N=C/c1cc(F)cc(F)c1`: 78%.
Take `O=C(O)c1cccc(/C=N/Oc2cccc(C(=O)O)c2)c1`: the Formation amounted to 15%.
The same measure, in the same setting: next, `FC(F)(F)c1ccccc1O/N=C/c1cc(Cl)cc(Cl)c1`: 33%.
As to `Fc1cc(F)cc(O/N=C/c2cc(Cl)cc(Cl)c2)c1`, the Formation was determined as 90%.
Take `O=C(O)c1cccc(O/N=C/c2ccc(C(F)(F)F)cc2)c1`: the Formation came out at 83%.
`FC(F)(F)c1ccc(/C=N/Oc2ccccc2)cc1`: the Formation came to 98%.
On the same count and under the same terms, next, `FC(F)(F)c1ccccc1/C=N/Oc1ccccc1`: 65%; `O=C(O)c1ccccc1O/N=C/c1ccccc1`: 91%.
Same read-out and setting: to `O=C(O)c1cccc(O/N=C/c2ccccc2)c1` belongs 50%.
Take `O=C(O)c1ccccc1/C=N/Oc1cc(Cl)cc(Cl)c1`: the Formation was 30%.
`FC(F)(F)c1cccc(/C=N/Oc2ccccc2C(F)(F)F)c1` yielded a Formation of 57%.
For `O=C(O)c1ccc(O/N=C/c2cccc(C(F)(F)F)c2)cc1`, the Formation stood at 50%.
Turning to `FC(F)(F)c1cccc(O/N=C/c2c(Cl)cccc2Cl)c1`, the Formation came out at 21%.
Same read-out and setting: to `O=C(O)c1ccc(/C=N/Oc2cccc(C(F)(F)F)c2)cc1` belongs 12%.
The same measure, in the same setting: next, `O=C(O)c1ccc(O/N=C/c2ccc(C(F)(F)F)cc2)cc1`: 94%.
As to `FC(F)(F)c1ccccc1/C=N/Oc1cc(Cl)cc(Cl)c1`, the Formation was 32%.
On the same count and under the same terms, next, `O=C(O)c1cccc(O/N=C/c2cccc(C(F)(F)F)c2)c1`: 27%; `FC(F)(F)c1ccccc1O/N=C/c1ccccc1`: 56%.
On the same count and under the same terms, to `Clc1cc(Cl)cc(O/N=C/c2c(Cl)cccc2Cl)c1` belongs 62%; to `FC(F)(F)c1ccc(/C=N/Oc2ccccc2C(F)(F)F)cc1`, 81%; to `O=C(O)c1ccc(O/N=C/c2cc(F)cc(F)c2)cc1`, 18%.
The same measure, in the same setting: to `FC(F)(F)c1ccccc1/C=N/Oc1ccccc1C(F)(F)F` belongs 83%; to `O=C(O)c1ccccc1/C=N/Oc1ccccc1`, 91%.
Turning to `Clc1cccc(Cl)c1/C=N/Oc1ccccc1`, the Formation was 63%.
Molecule `O=C(O)c1ccccc1O/N=C/c1ccc(C(F)(F)F)cc1` came in with a Formation of 90%.
The same measure, in the same setting: to `FC(F)(F)c1cccc(/C=N/Oc2cc(Cl)cc(Cl)c2)c1` belongs 55%.
Same read-out and setting: next, `Fc1cc(F)cc(O/N=C/c2ccc(C(F)(F)F)cc2)c1`: 77%; `O=C(O)c1ccc(/C=N/Oc2ccccc2)cc1`: 77%.
Same read-out and setting: to `FC(F)(F)c1cccc(O/N=C/c2cc(Cl)cc(Cl)c2)c1` belongs 72%; to `O=C(O)c1ccccc1O/N=C/c1ccccc1C(F)(F)F`, 34%; to `Fc1cc(F)cc(/C=N/Oc2ccccc2C(F)(F)F)c1`, 75%.
For the molecule `Fc1cc(F)cc(/C=N/Oc2ccccc2)c1`, the Formation is 95%.
`Fc1cc(F)cc(O/N=C/c2c(Cl)cccc2Cl)c1` returned a Formation of 24%.

The target is the same in the next assay. Briefly: Binding stoichiometry to TTR in human blood plasma determined by antibody capture/HPLC method. It is filed as cell-free. The gist of the method: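 Human blood plasma spiked to 10.8 µM test compound from a 2.16 mM DMSO stock and incubated 24 h at 37 °C. Plasma was precleared with plain Sepharose for 1 h at 4 °C, then split into three aliquots for anti-TTR antibody-resin capture (20 min, 4 °C) in 10 mM Tris pH 8.0, 140 mM NaCl. Resin washed, eluted with 100 mM triethylamine pH 11.5, eluate analysed by HPLC for compound:TTR stoichiometry.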
As to `O=C(O)c1cccc(/C=N/Oc2cccc(C(F)(F)F)c2)c1`, the Binding stoichiometry was less than 0.5.
In turn, `O=C(O)c1cccc(O/N=C/c2cc(Cl)cc(Cl)c2)c1` had a Binding stoichiometry of less than 0.5.
For `O=C(O)c1cccc(/C=N/Oc2cc(Cl)cc(Cl)c2)c1`, the Binding stoichiometry was determined as 0.56.
Still for that read-out and setting: to `Oc1c(Br)cc(/C=N/Oc2cccc(C(F)(F)F)c2)cc1Br` belongs 1.17; to `O=C(O)c1ccc(O/N=C/c2cc(Cl)cc(Cl)c2)cc1`, 0.53.
The molecule `O=C(O)c1cccc(O/N=C/c2cc(F)cc(F)c2)c1` registered a Binding stoichiometry of less than 0.5.
On the same count and under the same terms, next, `O=C(O)c1ccccc1O/N=C/c1cc(Br)c(O)c(Br)c1`: less than 0.5; `O=C(O)c1cccc(O/N=C/c2c(Cl)cccc2Cl)c1`: 0.71.
The molecule `O=C(O)c1ccccc1O/N=C/c1cc(I)c(O)c(I)c1` returned a Binding stoichiometry of less than 0.5.
For the molecule `Oc1c(I)cc(/C=N/Oc2cc(F)cc(F)c2)cc1I`, the Binding stoichiometry came out at 1.83.
